Test results: ChEMBL document CHEMBL4831540, “Discovery of Aficamten (CK-274), a Next-Generation Cardiac Myosin Inhibitor for the Treatment of Hypertrophic Cardiomyopathy” (J Med Chem, 2021)
In brackets after ≈: the same amount, converted by molar mass.

What was measured:
[1] = Half life in cynomolgus monkey at 1 mg/kg, iv; format: ADME, organism-based, Macaca fascicularis; settings: in vivo
How it was run: (§1)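 Multi-species PK study in male animals, n = 3 per group (dog IV arm n = 2). Iv and oral dosing with plasma concentration–time profiles yielding Cmax, tmax, AUC0–t, CL, Vss, t1/2 and F.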

[2] = Metabolic stability in human liver microsomes assessed as intrinsic clearance measured upto 90mins by HPLC/MS/MS analysis; format: ADME, Microsome; settings: read-out: CLH
[3] = Volume of distribution at steady state in cynomolgus monkey at 1 mg/kg, iv; format: ADME, organism-based, Macaca fascicularis; settings: in vivo, read-out: Vdss
How it was run: (§2)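 Single iv or oral doses in male animals, 3 per group except dog iv (2 animals). Plasma concentration–time profiles gave Cmax, tmax, AUC0–t, clearance, steady-state volume of distribution, half-life and bioavailability.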

[4] = Tmax in cynomolgus monkey at 1 mg/kg, po; format: ADME, organism-based, Macaca fascicularis; settings: in vivo; how it was run: as §2
[5] = Oral bioavailability in Beagle dog at 1 mg/kg; format: ADME, organism-based, Canis lupus familiaris; settings: in vivo; how it was run: as §1
[6] = Plasma protein binding in human assessed as unbound fraction; format: ADME, cell-free
[7] = Tmax in Sprague-Dawley rat at 8 mg/kg, po; format: ADME, organism-based; settings: in vivo; how it was run: as §2
[8] = Metabolic stability in rat liver microsomes assessed as intrinsic clearance measured upto 90mins by HPLC/MS/MS analysis; format: ADME, Microsome; settings: read-out: CLH
[9] = Tmax in Sprague-Dawley rat at 2 mg/kg, po; format: ADME, organism-based; settings: in vivo; how it was run: as §2
[10] = Clearance in Sprague-Dawley rat at 1 mg/kg, iv; format: ADME, organism-based; settings: in vivo
How it was run: (§3)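 Rat PK with iv and po administration at 1 mg/kg. Clearance and half-life came from the iv arm, and bioavailability from the iv/po comparison.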

[11] = Half life in Sprague-Dawley rat at 1 mg/kg; format: ADME, organism-based; settings: in vivo; how it was run: as §3
[12] = Plasma protein binding in rat plasma assessed as unbound concentration at 5 uM incubated for 6 hrs by HPLC analysis; format: ADME, cell-free
[13] = Solubility of the compound at pH 6.8 by shake flask method; format: physicochemical; settings: buffer
How it was run: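 Shake-flask solubility at pH 6.8; solid form not characterized.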

Rattus norvegicus = experiment: Anti-hypertrophic cardiomyopathy in po dosed Sprague-Dawley rat assessed as reduction in fractional shortening by measuring free concentration measured upto 24 hrs by echocardiography; format: functional; settings: time hrs <=24
How it was run: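 Sprague–Dawley rats received single oral doses of 0.5–4 mg/kg, with fractional shortening measured by echocardiography over 24 h. Blood was sampled at each echo time point. Plasma levels were converted to free concentrations using rat plasma protein binding, and free IC10 and IC50 were derived from the FS reduction–concentration relationship.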

[14] = Cmax in mouse at 1 mg/kg, po; format: ADME, organism-based; set-up: route oral, dose 1 mg/kg; settings: in vivo; how it was run: as §1
[15] = Oral bioavailability in Sprague-Dawley rat at 8 mg/kg; format: ADME, organism-based; settings: in vivo; how it was run: as §2
Cytochrome P450 2B6 = biological target: T1, Cytochrome P450 2B6 (Homo sapiens, UniProt P20813); experiment: Inhibition of CYP2B6 in human liver microsomes assessed as bupropion hydroxylation reaction incubated for 30 mins in presence of NADP by LC-MS/MS analysis; format: ADME
T1 sequence (P20813 whole entry): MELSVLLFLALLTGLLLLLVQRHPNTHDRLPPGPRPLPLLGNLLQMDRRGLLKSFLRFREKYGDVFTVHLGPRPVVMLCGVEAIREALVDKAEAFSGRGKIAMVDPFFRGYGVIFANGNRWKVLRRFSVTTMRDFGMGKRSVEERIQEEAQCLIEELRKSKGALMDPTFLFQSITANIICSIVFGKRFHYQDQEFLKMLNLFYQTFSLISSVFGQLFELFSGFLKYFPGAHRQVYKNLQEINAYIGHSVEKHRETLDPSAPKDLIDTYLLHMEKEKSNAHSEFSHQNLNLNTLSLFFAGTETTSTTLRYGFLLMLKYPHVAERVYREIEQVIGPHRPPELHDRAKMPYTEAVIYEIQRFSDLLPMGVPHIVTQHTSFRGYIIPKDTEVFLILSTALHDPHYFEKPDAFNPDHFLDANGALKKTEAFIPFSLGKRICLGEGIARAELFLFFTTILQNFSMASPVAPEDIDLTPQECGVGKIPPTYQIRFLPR

[16] = Clearance in Sprague-Dawley rat at 1 mg/kg; format: ADME, organism-based; settings: in vivo; how it was run: as §3
[17] = Plasma protein binding in Sprague-Dawley rat assessed as unbound fraction; format: ADME
[18] = Cmax in Sprague-Dawley rat at 2 mg/kg, po; format: ADME, organism-based; set-up: route oral, dose 2 mg/kg; settings: in vivo; how it was run: as §1
Cytochrome P450 1A2 = biological target: T2, Cytochrome P450 1A2 (Homo sapiens, UniProt P05177); experiment: Inhibition of CYP1A2 in human liver microsomes assessed as phenacetin O-deethylation reaction incubated for 30 mins in presence of NADP by LC-MS/MS analysis; format: ADME
T2 sequence (P05177 whole entry): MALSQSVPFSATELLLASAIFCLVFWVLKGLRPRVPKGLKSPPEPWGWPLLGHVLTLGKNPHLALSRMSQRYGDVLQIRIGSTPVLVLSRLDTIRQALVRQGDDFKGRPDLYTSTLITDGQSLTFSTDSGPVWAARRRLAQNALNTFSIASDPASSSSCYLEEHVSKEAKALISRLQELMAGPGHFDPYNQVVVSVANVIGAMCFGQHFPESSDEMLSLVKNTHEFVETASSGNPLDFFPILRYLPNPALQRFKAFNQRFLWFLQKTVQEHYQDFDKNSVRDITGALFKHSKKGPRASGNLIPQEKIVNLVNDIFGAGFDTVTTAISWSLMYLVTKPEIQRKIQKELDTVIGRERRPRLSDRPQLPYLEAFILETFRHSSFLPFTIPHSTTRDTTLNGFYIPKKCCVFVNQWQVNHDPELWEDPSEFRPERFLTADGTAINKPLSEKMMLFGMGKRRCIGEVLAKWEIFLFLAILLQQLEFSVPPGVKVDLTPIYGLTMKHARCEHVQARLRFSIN

[19] = Half life in Sprague-Dawley rat at 2 mg/kg, po; format: ADME, organism-based; settings: in vivo; how it was run: as §1
[20] = Tmax in mouse at 1 mg/kg, po; format: ADME, organism-based; settings: in vivo; how it was run: as §2
[21] = Ratio of IC50 to IC10 for anti-hypertrophic cardiomyopathy in po dosed Sprague-Dawley rat assessed as reduction in fractional shortening measured upto 24 hrs by echocardiography; format: functional; settings: time hrs <=24
How it was run: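 Sprague–Dawley rats received single oral doses from 0.5 to 4 mg/kg. LV dimensions and fractional shortening were read by echocardiography at set times over 24 h, with blood drawn at each reading for compound level. Concentrations giving 50% and 10% FS reduction were derived, and their IC50/IC10 ratio was calculated.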

CCc1nc(-c2ccc3c(c2)CC[C@H]3NC(=O)c2cnn(C)c2)no1 [AFICAMTEN]
half-life [1]: 8.1 h
CLint scaled [2]: < 11 mL/min/kg
Vd [3]: 7.76 L/kg
Tmax [4]: 1.17 h
bioavailability [5]: 45%
fraction unbound [6]: 0.095
Tmax [7]: 0.58 h
CLint scaled [8]: < 21 mL/min/kg
Tmax [9]: 0.92 h
clearance [10]: 2.1 mL/min/kg
half-life [11]: 3 h
fraction unbound at 6 h, 5 µM [12]: 0.018
solubility thermodynamic [13]: 97 µM (≈ 32.7 µg/mL)
IC10 (Rattus norvegicus): 0.0144 µM
Cmax [14]: 268 ng/mL
bioavailability [15]: 79%
IC50 (Cytochrome P450 2B6): > 100 µM
clearance [16]: 2.1 mL/min/kg
fraction unbound [17]: 0.018
Cmax [18]: 1650 ng/mL
IC50 (Cytochrome P450 1A2): > 100 µM
half-life [19]: 2.6 h
Tmax [20]: 0.25 h
Ratio [21]: 9.9
